Most compounds without a hit are left out; they make up all but 7.2% or so of the library.
Ecoli WT expand: E. coli BW25113 growth inhibition, expanded screen. OD600 absorbance. growth inhibition, % at 100 µM. 98,000 compounds, 0.15% hits. AID 710;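 active = growth inhibition above about 50% at one test dose, limit read from the data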;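 also: growth measured after 20 h incubation at 37 °C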
PostGolgi yeast: growth inhibition of a yeast mutant, post-Golgi transport screen; post-Golgi transport phenotypic cell assay; inhibition, % at 10 µM; 98,000 compounds, 0.9% hits; AID 739;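 also: yeast cells grown in 1536-well plates; yeast grown about 18 h at 30C before absorbance read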
PLAP activator: activates human placental alkaline phosphatase. P05187. purified PLAP enzyme, luminescent substrate read-out; stronger effect = higher value. activation fold at 20 µM. 96,000 compounds, 1.2% hits. AID 696; in the data active = activation fold above about 2
Target sequence (P05187 whole entry, looked up): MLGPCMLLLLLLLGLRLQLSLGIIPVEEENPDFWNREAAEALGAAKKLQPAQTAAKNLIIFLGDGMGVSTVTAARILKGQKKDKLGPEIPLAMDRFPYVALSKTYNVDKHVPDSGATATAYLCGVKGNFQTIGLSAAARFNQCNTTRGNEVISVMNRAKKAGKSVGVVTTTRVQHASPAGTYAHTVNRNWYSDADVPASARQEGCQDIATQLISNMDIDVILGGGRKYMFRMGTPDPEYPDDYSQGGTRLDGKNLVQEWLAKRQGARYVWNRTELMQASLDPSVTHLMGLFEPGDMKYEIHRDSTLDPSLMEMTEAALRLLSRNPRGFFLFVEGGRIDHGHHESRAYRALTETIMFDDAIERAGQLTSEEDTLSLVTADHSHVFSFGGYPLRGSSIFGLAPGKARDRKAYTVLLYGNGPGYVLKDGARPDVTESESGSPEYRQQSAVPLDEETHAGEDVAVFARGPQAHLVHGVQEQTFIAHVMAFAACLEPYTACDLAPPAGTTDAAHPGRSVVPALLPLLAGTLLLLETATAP
tolC growth inh: growth inhibitors of E. coli BW25113 tolC mutant | OD615 | growth inhibition, % at 10 µM (by protocol) | 65,000 compounds, 2.2% hits | AID 573;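 active = growth inhibition at or above a cutoff equal to the mean over every tested compound plus 3 SD, cut at about 60% in these data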;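 also: growth measured after 20 h incubation at 37 °C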
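Test system: E. coli BW25113 ΔtolC::kan bacteria | Medium: Kanamycin-containing LB broth (50 µg/mL) | Dosing: One dose of 10 µM final | Times: 20 h incubation with compound, 37 °C | Detection: Optical density read at 615 nm | Read-out basis: Percent growth inhibition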
PostGolgi ctrl: inhibits growth of the yeast control strain; inhibition, % at 10 µM; efflux-deficient yeast background strain, growth absorbance A615, 16 h; 98,000 compounds, 5% hits; AID 738
An asterisk follows results filed as active; x = not tested or not shown. Rule as the data show it, unless noted: active = inhibition above about 30%; inactive = the rest.

SMILES	Ecoli WT expand	PostGolgi yeast	PLAP activator	tolC growth inh	PostGolgi ctrl
COC(=O)Nc1nnc(-c2ccncc2)s1	-6	-3	1	-13	4
O=C(CSc1nnc(COc2ccc(Cl)cc2)o1)N1c2ccccc2CCc2ccccc21	-6	-8	1	x	31*
COCCn1c(=S)[nH]c2cc(C(=O)N3CCc4ccccc43)ccc2c1=O	5	-14	1.2	4	96*
N=c1c2c(-c3ccccc3)c(-c3ccccc3)n(Cc3ccccc3)c2ncn1CCO	19	23	1.4	x	18
O=[N+]([O-])c1ccccc1CNC(Cc1ccccc1)c1ccccc1 (centres undefined)	-2	-2	0.7	x	20
O=S(=O)(N/N=C/c1ccc(Cl)cc1)c1ccc(Cc2ncc(C(F)(F)F)cc2Cl)s1	5	-9	1.6	x	5
CN(Cc1ccccc1)C(=O)Cn1c(=O)oc2cc(S(=O)(=O)N3CCCC3)ccc21	0	1	0.9	x	35*
CCn1c(=NC(=O)c2ccc(N3C(=O)CCC3=O)cc2)sc2c(OC)ccc(OC)c21	-4	37*	1.2	10	16
CCOC(=O)c1[nH]nc(-c2c(O)cc(C)cc2O)c1-c1csc(C)n1	7	-1	2.1*	-15	12
CCOc1ccc(S(=O)(=O)Nc2ccccc2C(=O)NCc2ccco2)cc1	-3	3	1.6	33	18
COc1ccc(OCc2nc(N)nc(Nc3ccc(C)cc3)n2)cc1	-1	2	1	x	53*
COc1cccc(C(=O)N(Cc2nc(-c3ccc(C)cc3)no2)C(C)C)c1	2	1	1.3	10	15
COc1ccc(CCNc2ncnc3[nH]ncc23)cc1OC	1	-3	2*	-10	2
CC(C)n1c(=S)[nH]c2ccccc2c1=O	-2	-2	1.3	x	9
CCOc1ccc(-c2[nH]ncc2-c2ccc(OC)c(OC)c2)c(O)c1	-1	-2	2.7*	40	12
CC1(C)Cc2c(C#N)c(SCc3ccccc3)nc(N3CCOCC3)c2CO1	-7	-5	1.2	26	38*
Cc1noc(C)c1C(=O)N1CCN(Cc2ccc3c(c2)OCO3)CC1	-5	3	1	-7	10
COc1ccc2c(c1)S/C(=C\C(=O)c1ccncc1)N2C	-3	51*	1.2	4	86*
Cc1cc(C)c(S(=O)(=O)Nc2ccc[nH]c2=O)c(C)c1	6	3	2*	9	21
COc1ccc(C)cc1NC(=O)COC(=O)c1c(C)noc1C	-5	1	0.8	x	9
COc1ccc(Cn2c(=O)sc3ccccc32)cc1	4	1	0.9	61*	6
Nc1nc2sc3c(c2c(=O)s1)CCCC3	3	-1	0.8	48	39*
COc1ccc(N(CC(=O)NCc2cccs2)S(=O)(=O)c2cccnc2)cc1	6	-7	1.3	-4	30*
O=C(Nc1ccc(C(F)(F)F)cc1Cl)c1ccc(Cn2cc(Br)cn2)o1	1	-1	1	99*	39*
CC(C)N(Cc1nc(-c2ccccc2)no1)C(=O)COc1ccccc1	2	0	1.5	5	12
SMILES	Ecoli WT expand	PostGolgi yeast	PLAP activator	tolC growth inh	PostGolgi ctrl
CCCc1cc(=O)[nH]c(-n2[nH]c3c(c2=O)CCCC3)n1	1	-5	2.3*	x	9
COc1cc(C2=NOC(C(=O)Nc3ccc(C)cc3)C2)cc(OC)c1OC (centres undefined)	-2	15	0.9	-4	31*
CCOC(=O)C(NCc1ccco1)(NC(=O)c1ccccc1)C(F)(F)F (centres undefined)	-5	13	1	x	-2
CCCCNc1nc(N(C)c2ccccc2)nc(-n2ccnc2)n1	-2	96*	1	54	69*
Cc1ccc(CSc2nc3c(c(N(C)C)n2)CCCC3)cc1	6	-15	1	x	41*
CC(C)NC(=O)c1ccccc1NC(=O)CN(c1ccc2c(c1)OCO2)S(C)(=O)=O	3	-4	0.9	7	-2
Cc1sc(NC(=O)c2ccc(OCC(C)C)cc2)c(C(N)=O)c1-c1ccc(Cl)cc1Cl	-8	8	1	x	6
CC12CC(c3ccccc3O1)C(C(=O)NCc1ccccc1)C(=O)N2 (centres undefined)	3	35*	0.9	-8	10
O=Cc1cc2ccccc2nc1SCc1ccc(Cl)c(Cl)c1	-10	-5	1.1	x	38*
Cc1ccc(S(=O)(=O)NC2=C(N3CCN(Cc4ccccc4)CC3)C(=O)c3ccccc3C2=O)cc1	-13	0	1.5	x	46*
O=S(=O)(Nc1nc2ccc(S(=O)(=O)N3CCCC3)cc2s1)c1ccc(F)cc1	-11	-8	1.4	x	9
Cc1ccc2cc(C(c3nnnn3C3CCCC3)N(Cc3ccco3)Cc3cccs3)c(=O)[nH]c2c1 (centres undefined)	-17	-2	1.6	x	13
COc1ccc(-c2n[nH]c3c2C(c2ccc(OC)c(OC)c2)N(c2ccccc2)C3=O)cc1 (centres undefined)	-7	5	2.4*	x	12
CC(C)C(c1nnnn1Cc1ccccc1)N1CCN(Cc2ccc3c(c2)OCO3)CC1 (centres undefined)	-1	-8	1.6	5	6
COc1ccc(OCCSc2n[nH]c(N)n2)cc1	1	-1	2.6*	x	2
N#Cc1cccc(NC(=O)N2CCC(c3nc4c(nnn4Cc4cccc(Cl)c4)c(=O)[nH]3)CC2)c1	-10	11	1.2	-9	8
Nc1c(C(=O)c2cccs2)oc2ccccc12	1	-3	0.7	-6	18
O=c1[nH]c(=O)n(C2CCCCCC2)c(O)c1C=NCc1ccc(F)cc1	-10	1	1	99*	50*
Cn1c(SCc2cc(=O)n3cc(Br)ccc3n2)nnc1C1COc2ccccc2O1 (centres undefined)	1	4	1.2	3	5
O=C(NC(=S)NCc1ccccc1)C1CCCCC1	-3	-13	1	x	8
CCCn1c(-c2ccccc2)nc2c(=O)n(C)c(=O)[nH]c21	-1	3	1	7	36*
CCn1cnc2sc(C(=O)O)c(C)c2c1=O	4	-8	1	-14	1
CC(C)Oc1ccc(Cc2cnc(N)nc2N)cc1	71*	-11	1.1	x	-5
CN(C)S(=O)(=O)Oc1cccc(C(=O)Nc2ccc(Cl)c(Cl)c2)c1	-5	10	1	x	36*
Cc1ccc(C2C(/C=C3/SC(=S)NC3=O)=C(c3cccs3)Oc3ccccc32)cc1 (centres undefined)	-4	-3	0.9	x	21
CC(=O)c1nc2ccccc2n1S(=O)(=O)c1ccc(C)cc1	-3	8	1.1	-14	40*
Cc1ccc(OCc2nc(-c3ccccn3)no2)cc1	14	-4	0.9	x	-3
CCc1cc2c(=O)c(-c3nc4ccccc4n3C)c(C)oc2c(CN(CC)CC)c1O	1	4	1	x	35*
